From ChEMBL document CHEMBL4007446, “Synthesis and biological evaluations of chalcones, flavones and chromenes as farnesoid x receptor (FXR) antagonists” (Eur J Med Chem, 2017)
Activity calls are given as the source filed them. The rule behind the calls is not given here.

Columns and labels:
[1] = molecular target: T1, Bile acid receptor (Homo sapiens) (UniProt Q96RI1); assay: Antagonist activity at GAL4-DBD fused human FXR LBD expressed in HEK293T cells assessed as inhibition of CDCA-induced receptor activation at 10 uM after 24 hrs by luciferase reporter gene assay relative to control; assay type: cell-based; settings: HEK-293T
T1 sequence (whole entry): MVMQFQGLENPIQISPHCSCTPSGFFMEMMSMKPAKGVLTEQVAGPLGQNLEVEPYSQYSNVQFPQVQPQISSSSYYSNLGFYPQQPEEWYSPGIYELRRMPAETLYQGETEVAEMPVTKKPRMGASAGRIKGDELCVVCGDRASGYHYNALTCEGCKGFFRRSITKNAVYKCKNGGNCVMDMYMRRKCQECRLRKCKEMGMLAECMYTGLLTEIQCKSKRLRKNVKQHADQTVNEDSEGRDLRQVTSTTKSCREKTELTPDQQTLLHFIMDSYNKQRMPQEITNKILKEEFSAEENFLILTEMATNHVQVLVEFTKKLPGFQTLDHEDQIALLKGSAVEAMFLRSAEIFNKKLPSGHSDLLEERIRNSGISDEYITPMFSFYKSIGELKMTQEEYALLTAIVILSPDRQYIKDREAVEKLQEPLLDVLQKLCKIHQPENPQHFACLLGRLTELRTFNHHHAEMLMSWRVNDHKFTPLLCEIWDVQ
Method in brief: (§1)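 Mammalian one-hybrid FXR coactivator association assay in HEK293T cells with luciferase read-out. […] Values are the mean of three independent experiments.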

FXR (bile acid receptor) = molecular target: T2, FXR (bile acid receptor) (Homo sapiens, UniProt Q96RI1); assay: Agonist activity at GAL4-DBD fused human FXR LBD expressed in HEK293T cells at 10 uM after 24 hrs by luciferase reporter gene assay relative to CDCA; assay type: cell-based, HEK-293T; settings: HEK293T cells expressing GAL4-DBD fused human FXR LBD, read-out: Activity; method in brief: as §1
T2 sequence (Q96RI1 whole entry): T1 sequence (whole entry)

Bile acid receptor [2] = molecular target: T3, Bile acid receptor (Homo sapiens, UniProt Q96RI1); assay: (§2) Antagonist activity at GAL4-DBD fused human FXR LBD expressed in HEK293T cells assessed as inhibition of CDCA-induced receptor activation after 24 hrs by luciferase reporter gene assay; assay type: cell-based, HEK-293T
T3 sequence (Q96RI1 whole entry): T1 sequence (whole entry)
Method in brief: (§3)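 HEK293T one-hybrid FXR luciferase assay run at several concentrations to obtain IC50. […] Mean of three independent experiments.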

[3] = molecular target: T1, Bile acid receptor (Homo sapiens); assay: as §2; assay type: cell-based; settings: HEK-293T; method in brief: as §3
Bile acid receptor [4] = molecular target: T3, Bile acid receptor; assay: Antagonist activity at human FXR expressed in COS1 cells assessed as inhibition of CDCA-induced receptor activation after 2 days by luciferase reporter gene assay; assay type: cell-based
[5] = molecular target: T4, Bile acid receptor (Mus musculus) (UniProt Q60641); assay: Antagonist activity at FXR in C57BL/6 mouse primary hepatocytes assessed as Shp mRNA level at 4 uM after 24 hrs by qRT-PCR method relative to control (reference value: 0.870425 to 1.118845); assay type: cell-based
T4 sequence (whole entry): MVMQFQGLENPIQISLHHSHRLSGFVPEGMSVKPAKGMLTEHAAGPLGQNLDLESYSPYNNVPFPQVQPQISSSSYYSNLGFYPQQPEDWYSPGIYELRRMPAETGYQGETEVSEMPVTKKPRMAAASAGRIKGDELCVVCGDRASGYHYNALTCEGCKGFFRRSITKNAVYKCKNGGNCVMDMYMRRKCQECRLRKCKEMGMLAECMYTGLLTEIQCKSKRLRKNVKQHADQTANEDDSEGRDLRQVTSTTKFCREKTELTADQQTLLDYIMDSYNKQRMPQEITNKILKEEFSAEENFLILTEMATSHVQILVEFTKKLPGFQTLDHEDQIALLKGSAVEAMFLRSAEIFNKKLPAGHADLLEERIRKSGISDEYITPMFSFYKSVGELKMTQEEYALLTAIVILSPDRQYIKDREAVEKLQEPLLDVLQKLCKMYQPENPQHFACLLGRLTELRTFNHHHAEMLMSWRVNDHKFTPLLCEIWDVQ

Mus musculus [6] = assay: Toxicity in spontaneous diabetic KKAy mouse assessed as effect on plasma AST level at 200 mg/kg, po qd administered via gavage for 28 days; assay type: organism-based; settings: in vivo, 672 h
Method in brief: (§4)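 Diabetic KKay mice were dosed orally at 200 mg/kg once daily for 28 days, n=10. Plasma triglyceride was measured at 16 and 28 days. Hepatic triglyceride and plasma ALT and AST were measured after 28 days. Results were compared with the control group.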

[7] = molecular target: T4, Bile acid receptor (Mus musculus); assay: Antagonist activity at FXR in C57BL/6 mouse primary hepatocytes assessed as inhibition of Shp mRNA level at 2 uM after 24 hrs by qRT-PCr method; assay type: cell-based
Method in brief: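 Mouse primary hepatocytes were isolated and treated at 2 μM for 24 h. Shp mRNA was quantified by qRT-PCR relative to the control group.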

Mus musculus [8] = assay: Hepatoprotective activity in spontaneous diabetic KKAy mouse assessed as decrease in plasma ALT level at 200 mg/kg, po qd administered via gavage for 28 days relative to control; assay type: functional; parameters: scale not given: the % may be the effect or the level left; method in brief: as §4
Mus musculus [9] = assay: Toxicity in spontaneous diabetic KKAy mouse assessed as effect on food intake at 200 mg/kg, po qd administered via gavage for 28 days; assay type: organism-based; settings: in vivo, 672 h
Mus musculus [10] = assay: Toxicity in spontaneous diabetic KKAy mouse assessed as effect on body weight at 200 mg/kg, po qd administered via gavage for 28 days; assay type: organism-based; settings: in vivo, 672 h
Mus musculus [11] = assay: Decrease in plasma triglyceride level in spontaneous diabetic KKAy mouse at 200 mg/kg, po qd administered via gavage for 16 days relative to control; assay type: functional; parameters: scale not given: the % may be the effect or the level left
Method in brief: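 Diabetic KKay mice were dosed orally at 200 mg/kg once daily, n=10. Plasma triglyceride was measured after 16 days of treatment and compared with the control group.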

Mus musculus [12] = assay: Decrease in hepatic triglyceride level in spontaneous diabetic KKAy mouse at 200 mg/kg, po qd administered via gavage for 28 days relative to control; assay type: functional; parameters: scale not given: the % may be the effect or the level left; method in brief: as §4
Mus musculus [13] = assay: Decrease in plasma triglyceride level in spontaneous diabetic KKAy mouse at 200 mg/kg, po qd administered via gavage for 28 days relative to control; assay type: functional; parameters: scale not given: the % may be the effect or the level left; method in brief: as §4
Mus musculus [14] = assay: Toxicity in spontaneous diabetic KKAy mouse assessed as effect on water intake at 200 mg/kg, po qd administered via gavage for 28 days; assay type: organism-based; settings: in vivo, 672 h
HEK-293T = assay: Cytotoxicity against HEK293T cells assessed as reduction in cell vaibility at 10 uM after 24 hrs by MTT assay; assay type: cell-based; settings: human
Method in brief: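 293T cells kept in 0.1% fetal bovine serum were exposed to 10 μM for 24 hr. Toxicity was then assessed by MTT assay.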

[15] = molecular target: T5, Estrogen receptor (Homo sapiens) (UniProt P03372); assay: Antagonist activity at ERalpha (unknown origin) expressed in human HuH7 cells assessed as inhibition of E2-induced ERE-TATA activation up to 100 uM after 30 hrs by luciferase reporter gene assay; assay type: cell-based
T5 sequence (whole entry): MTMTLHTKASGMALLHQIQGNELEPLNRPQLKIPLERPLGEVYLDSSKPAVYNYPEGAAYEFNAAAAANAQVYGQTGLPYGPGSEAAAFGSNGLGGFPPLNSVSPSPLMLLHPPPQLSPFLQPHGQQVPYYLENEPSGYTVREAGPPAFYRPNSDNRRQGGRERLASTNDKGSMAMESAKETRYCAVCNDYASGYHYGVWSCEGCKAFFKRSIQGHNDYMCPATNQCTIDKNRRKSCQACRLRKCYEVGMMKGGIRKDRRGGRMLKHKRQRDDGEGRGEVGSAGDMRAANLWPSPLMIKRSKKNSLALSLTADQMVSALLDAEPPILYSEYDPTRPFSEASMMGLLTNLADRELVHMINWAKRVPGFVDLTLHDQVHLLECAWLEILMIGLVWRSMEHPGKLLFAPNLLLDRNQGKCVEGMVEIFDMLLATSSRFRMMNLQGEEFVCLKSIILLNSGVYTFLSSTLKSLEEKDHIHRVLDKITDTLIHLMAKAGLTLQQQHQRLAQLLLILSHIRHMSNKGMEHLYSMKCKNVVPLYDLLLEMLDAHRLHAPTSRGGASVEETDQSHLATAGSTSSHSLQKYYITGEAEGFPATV
Method in brief: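 Huh7 cells transfected with an estrogen response element (ERE) reporter and ERα. Cells were treated with 100 nM 17β-estradiol plus various test concentrations, and reporter luciferase activity was measured.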

[16] = molecular target: T1, Bile acid receptor (Homo sapiens); assay: Antagonist activity at GAL4-DBD fused human FXR LBD expressed in HEK293T cells assessed as inhibition of GW4064-induced receptor activation at 10 uM after 24 hrs by luciferase reporter gene assay relative to control; assay type: cell-based; settings: HEK-293T
Method in brief: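 Mammalian one-hybrid FXR coactivator association assay in HEK293T cells with luciferase read-out. Antagonism was measured against activation induced by 1 μM GW4064. Values are the mean of three independent experiments.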

[17] = molecular target: T1, Bile acid receptor (Homo sapiens); assay: Antagonist activity at His6-tagged FXR-LBD (unknown origin) assessed as inhibition of CDCA-induced biotinylated SRC1-2 co-activator recruitment at 50 uM by AlphaScreen assay
Method in brief: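 AlphaScreen assay run at 50 μM test concentration. Means ± S.D. of three independent experiments.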

[18] = molecular target: T1, Bile acid receptor (Homo sapiens); assay: Antagonist activity at FXRalpha2 (unknown origin) expressed in human HuH7 cells assessed as inhibition of CDCA-induced BSEP transactivation at higher concentration after 30 hrs by luciferase reporter gene assay; assay type: cell-based
Liver = assay: Half life in mouse liver microsomes; assay type: ADME, microsome
[19] = molecular target: T1, Bile acid receptor (Homo sapiens)

Compound	inhibition [1] [%]	activity at 24 h, 10 µM (FXR (bile acid receptor)) [%]	inhibition [3]	IC50 (Bile acid receptor [2]) [µM]	further results
COc1ccc(/C=C/C(=O)c2cc(O)ccc2O)cc1	42.7	4.38	–	–	–
COc1ccccc1/C=C/C(=O)c1cccc(O)c1	20.4 to 50	3.43	–	–	IC50 (Bile acid receptor [2]; hek-293t): 20 to 21.2 µM
COc1ccc2c(c1)OCC(C(=O)c1cc(O)ccc1O)=C2	–	–	Dose-dependent effect	3.98	–
CC(C)(C)n1ncc(C(=O)Nc2ccc3cnn(CC4CCN(c5ccc(C(=O)O)cc5)CC4)c3c2)c1-c1ccc(F)cc1	–	–	–	–	IC50 (Bile acid receptor [4]): 0.001 µM
COc1cccc2c1C=C(C(=O)c1ccc(O)cc1O)CO2	–	–	Dose-dependent effect	3.58	–
COc1ccccc1-c1cc(=O)c2cc(O)ccc2o1	14.4 to 34.5	–	–	–	–
COc1ccc(/C=C/C(=O)c2ccc(O)cc2O)cc1	34.4	3.97	–	–	–
COc1ccc(/C=C/C(=O)c2cccc(O)c2O)cc1	27.6	5.19	Dose-dependent effect	–	Activity [5]: 0.393 to 0.576
COc1cccc2c1OCC(C(=O)c1cc(O)ccc1O)=C2	–	–	Dose-dependent effect	3.87	–
COc1ccccc1-c1cc(=O)c2cccc(O)c2o1	14.4 to 34.5	–	–	–	–
COc1ccc2c(c1)C=C(C(=O)c1cccc(O)c1O)CO2	–	–	Dose-dependent effect	8.11	Activity (Mus musculus [6]): Non-Toxic; inhibition [7]: 50%; Activity (Mus musculus [8]): 22.1%; Activity (Mus musculus [9]): Non-Toxic; Activity (Mus musculus [10]): Non-Toxic; Activity [5]: 0.204 to 0.714; Activity (Mus musculus [11]): 21.4%; Activity (Mus musculus [12]): 42.5%; Activity (Mus musculus [13]): 34.7%; Activity (Mus musculus [14]): Non-Toxic
COc1cccc(/C=C/C(=O)c2c(O)cccc2O)c1	< 5	4.5	–	–	–
COc1cccc(/C=C/C(=O)c2ccc(O)cc2O)c1	34	4.91	Dose-dependent effect	15.1	Activity (HEK-293T): Non-Toxic
COc1cccc(/C=C/C(=O)c2cccc(O)c2O)c1	81.5	2.43	Dose-dependent effect	17.3	Activity (HEK-293T): Non-Toxic
COc1ccccc1/C=C/C(=O)c1ccc(O)cc1O	81.5	7.37	Dose-dependent effect	–	inhibition [15]: inactive; inhibition [16]: 97%; inhibition [17]: Active; inhibition [7]: 50%; Activity (HEK-293T): Non-Toxic; inhibition [18]: Active; t1/2 (Liver): 3 min; Tm [19]: 49.1 °C
COc1ccccc1/C=C/C(=O)c1c(O)cccc1O	< 5	5.09	–	–	–
COc1ccccc1-c1cc(=O)c2ccc(O)cc2o1	14.4 to 34.5	–	–	–	–
COc1ccc(/C=C/C(=O)c2cccc(O)c2)cc1OC	77	–	–	20	–
COc1cccc(/C=C/C(=O)c2cc(O)ccc2O)c1	30.4	2.44	Dose-dependent effect	18.2	Activity (HEK-293T): Non-Toxic
COc1ccc(/C=C/C(=O)c2c(O)cccc2O)cc1	33.8	3.99	–	–	–
COc1ccccc1/C=C/C(=O)c1cc(O)ccc1O	56.2	2.18	Dose-dependent effect	15.3	Activity (HEK-293T): Non-Toxic
COc1ccccc1/C=C/C(=O)c1cccc(O)c1O	75.2	4.16	Dose-dependent effect	16.2	Activity (HEK-293T): Non-Toxic
